SMILES strings stand for the structures. About 310 (0.097%) of roughly 320,000 compounds were called active. This is one part of a sample in which actives are shown more often than they occur.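 How the source made its calls: active means mean replicate activation of at least 60% and every replicate at or above 60%; inconclusive means mean or all-replicate condition met, but not both; inactive means mean below 60% and not all replicates reaching 60%.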

This test in a line: enhancers of HDL lipid transfer via mSR-BI – ldlA[mSR-BI] CHO cells, DiI fluorescence, primary screen (AID 504775).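 Further: 0% = median plate neutral-control signal and 100% = twice that signal.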 As to conditions: DiI-HDL uptake fluorescence, 3 h, at 12.5 µM, active compounds read high, 100 = double the neutral-control signal. In a few lines:
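Test system: SR-BI-overexpressing, LDLR-lacking CHO cells; Also added: labelled HDL, 10 µg/mL; Measured by: bottom-read cell fluorescence after medium removal, ex 550/em 595 nm; Timing: 3 h uptake period with compound, 37 °C; Buffer or medium: F12, 0.5% BSA, 25 mM HEPES; Doses: single compound concentration, delivered by pin transfer.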
For the compound `NS(=O)(=O)c1ccc(CCNC(=O)c2ccc(Cl)c(S(=O)(=O)N3CCCCCC3)c2)cc1`, the activation was -32.8% (inactive).
The figure for `NS(=O)(=O)c1ccc(NC(=O)COC(=O)c2ccco2)cc1` is -5.86% (inactive); for `CCOc1cc(C2C(C(=O)c3ccco3)=C(O)C(=O)N2Cc2ccccc2)ccc1O` (stereo not given) it is 21.9% (inactive); for `O=C(NN=Cc1ccccc1O)NN=Cc1ccccc1O` it is -79.8% (inactive).
The figure for `COc1ccc(C(C(=O)NC2CCCCC2)N(C(=O)CCl)c2ccccc2Cl)cc1` (stereo not given) is 88.3% (active); for `FC(F)(F)c1ccc(-c2cccc3c2C2CC3CCN2Cc2ccccc2)cc1` (stereo not given) it is 20.1% (inactive); for `CC(=O)OCC(=O)C1(O)CCC2C3CC(C)C4=CC(=O)CCC4(C)C3C(O)CC21C` (stereo not given) it is -0.166% (inactive).
Regarding `CC1CCC(NC(=O)CN(C)S(=O)(=O)c2ccc3c(c2)c(=O)n(C)c(=O)n3C)CC1` (stereo not given), the activation is 246% (active).
As for `COc1cc2c(cc1OC)C1C(=O)c3cc(OS(C)(=O)=O)c(OC)cc3C1N(C)C2=O` (stereo not given), the activation was 1.01% (inactive).
Turning to `CCC(CC)c1nnc(NC(=O)C2=COCCO2)s1`, the activation is 9.84% (inactive).
Consider `C=CC(=O)Nc1ccc(Nc2ccnc(Nc3ccc(N4CCN(C)CC4)cc3)n2)cc1`, for which the activation was -5.16% (inactive).
On to `O=C1C(Cl)=C(Oc2ccccc2)C(=O)c2ccccc21`, for which the activation is -13.1% (inactive).
The figure for `Cc1nc2ccc(N)nc2nc1C` is -22.1% (inactive).
With `NN=C(NN=Cc1ccccc1)c1ccccc1`, the activation is 1.04% (inactive).
The figure for `COc1ccc(S(=O)(=O)N2CCC(C(=O)N3CCOCC3)CC2)cc1OC` is 0.407% (inactive); for `COc1ccc2nc(N3C(=O)C(O)=C(C(=O)c4ccco4)C3c3ccco3)sc2c1` (stereo not given) it is 2.11% (inactive).
The figure for `CCCN(CCC)CC(O)COc1ccccc1C(=O)Nc1ccccc1` (stereo not given) is 102% (active); for `C=CCN1C=C(C(=O)c2ccccc2)C(=O)CC1` it is 19.3% (inactive).
The figure for `Cc1cc(C)c(C=NNc2nc3c([nH]2)c(=O)n(C)c(=O)n3C)c(C)c1` is 12.4% (inactive).
With `COc1ccc(-c2sc3ccccc3c2-c2ccc(OCCN3CCOCC3)cc2)cc1`, the activation was -39.3% (inactive).
On to `COC(=O)Cc1c(-c2[nH]c3ccccc3c2CC(=O)OC)[nH]c2ccccc12`, for which the activation was -37.9% (inactive).
For the compound `CN(C(=O)c1cccc(NC(=O)Cc2ccc(NC(=O)C3CCCN(C(=O)C4CCCC4)C3)cc2)c1)C1CCC1` (stereo not given), the activation is -86.9% (inactive).
The figure for `Oc1[nH]c2ccccc2c1N=Nc1c(F)c(F)c(F)c(F)c1F` is -15.7% (inactive); for `Cc1ccc2c(c1)NC(=O)[C@@]1(C)[C@@H](c3ccccc3)[C@H]3COc4ccc(Cl)cc4[C@@H]3N1C2=O` it is 138% (active); for `COc1ccc(S(=O)(=O)N2CCC(C(=O)N3CCc4ccccc4C3)CC2)cc1OC` it is 4.32% (inactive).
Regarding `COc1ccc(CNC(=O)C[C@H]2C[C@H](C(=O)N3CCOCC3)[C@@]3(CCC4CCCC4)c4[nH]c5ccc(Cl)cc5c4CCN3C2=O)cc1OC`, the activation is -30.3% (inactive).
The figure for `COc1cc2c(cc1CNC[C@H]1O[C@@H](n3cnc(C(N)=O)n3)[C@H](O)[C@@H]1O)OCO2` is 13.6% (inactive).
Consider `CCC(c1nnnn1C1CCCC1)N1CCN(C(=O)c2ccco2)CC1` (stereo not given), for which the activation was 3.81% (inactive).
Consider `CCCN(CCC)S(=O)(=O)c1cc2c(cc1Br)CCN2C(=O)CC`, for which the activation is -7.1% (inactive).
`O=[N+]([O-])c1ccc(COc2ccccc2CN2CCOCC2)cc1`: the activation was 19.3% (inactive).
As for `COc1ccc(CC(=O)NC(C)c2ccc(Cl)c(Cl)c2)cc1S(=O)(=O)N1CCOCC1` (stereo not given), the activation is -4.63% (inactive).
The figure for `CC1=CC(C)(C)Nc2ccc(OC(=O)C(Cc3ccccc3)N3C(=O)C4CCCCC4C3=O)cc21` (stereo not given) is 62.9% (active); for `C/C(=N\Nc1ccc(Cl)nn1)c1ccccc1O` it is 7.73% (inactive); for `Cc1ccc2c(O)c(Cc3ccccc3)c(=O)[nH]c2n1` it is -7.66% (inactive).
As for `CN(C)C(=O)CCc1ccc2c3c([nH]c2c1)[C@]1(CCC2CCCC2)[C@@H](C(=O)N2CCOCC2)C[C@H](CC(=O)NCc2ccco2)C(=O)N1CC3`, the figure is 14.3% (inactive); as for `COc1ccc(C2C(C(C)=O)=C(O)C(=O)N2Cc2cccnc2)cc1` (stereo not given), 30% (inactive).
On to `Cc1cc([N+](=O)[O-])c(=O)[nH]c1C`, for which the activation is 9.21% (inactive).
As to `COc1ccc(Br)cc1/C=N/Nc1ccc(S(=O)(=O)Nc2ccccc2C(=O)O)cc1[N+](=O)[O-]`, the activation is 16.3% (inactive).
As for `COc1cccc(/C=N/Nc2ccc(S(=O)(=O)Nc3ccccc3C(=O)O)cc2[N+](=O)[O-])c1O`, the figure is 4.5% (inactive).
Take `CN(C)C(=S)N=c1ssc(=S)n1Cc1ccco1`: the activation is -0.753% (inactive).

For the origin of these results see PubChem BioAssay AID504775 (Broad Institute, 2011).
